S1P1 ag-PAM – S1P1 agonists and agonism potentiators, primary screen, cell-based, primary and confirmation screens, CRE-bla reporter. Sphingosine 1-phosphate receptor 1 (Homo sapiens), P21453. S1P1 CRE-bla cells, forskolin, beta-lactamase FRET, potentiator mode; S1P1 agonist co-added at EC20, 2 nM; 100% = saturating reference agonist, 0% = basal. activation, % at 9.5 µM. 0.57% of 56,000 active. AID 449, 2006;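 active = activation above a cutoff set at the mean activation of all tested compounds plus 3 SD, cut at about 54% in these data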;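 note: forskolin at 4 µM as EC80 and the EC20 agonist is SEW2871; 100% = SEW2871 at its EC100 plus forskolin at EC80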
HTR1E agonist – 5-HT1E receptor agonists, primary screen, cell-based, HTS; 5-hydroxytryptamine receptor 1E (Homo sapiens), P28566; activation, % at 6 µM; 0.69% of 65,000 active; CHO 5-HT1E Ga15 NFAT-bla reporter, FRET; 0% DMSO wells, 100% control agonist wells;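 active = activation above a set limit, the screen-wide mean activation plus 3 SD, cut at about 8.5% in these data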;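 note: 100% = positive control agonist at 1 µM giving full maximal response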
S1P3 agonist – human S1P3 receptor agonists, primary screen, cell-based, primary and confirmation, NFAT-BLA reporter. AID 373, 2006. activation, % at 4.5 µM. S1P3 NFAT-BLA reporter cells, agonism, FRET ratio; relative to 1 µM S1P, basal subtracted. 0.1% of 60,000 active;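 active = activation above the screen-wide mean plus 3 SD, cut at about 4.5% in these data, passing the limit was not always enough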
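Assay system: CHO cells stably expressing human S1P3, Gα16 and NFAT-β-lactamase reporter. Timing: overnight plating, 4 h compound 37 °C, 2 h substrate RT. Signal: β-lactamase FRET emission ratio 460/535 nm. Measure: percent activation versus median 1 µM S1P response, basal-subtracted, per plate. Repeats: primary screen single test, confirmation screen in triplicate.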
5-HT1A blocker – human 5-HT1a receptor antagonists, primary screen, cell-based, CHO, Ga15 NFAT-bla reporter; CHO 5-HT1a Ga15 NFAT-bla reporter, antagonist mode; inhibition, % at 10 µM; 0.68% of 62,000 active;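 active = inhibition above the mean of all tested compounds plus 3 SD, cut at about 43% in these data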;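 note: receptor stimulated by 5-CT agonist at 100 nM near EC80; beta-lactamase reporter measured by ratiometric fluorescence of a cleavable substrate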
Target sequence (P08908 whole entry, looked up): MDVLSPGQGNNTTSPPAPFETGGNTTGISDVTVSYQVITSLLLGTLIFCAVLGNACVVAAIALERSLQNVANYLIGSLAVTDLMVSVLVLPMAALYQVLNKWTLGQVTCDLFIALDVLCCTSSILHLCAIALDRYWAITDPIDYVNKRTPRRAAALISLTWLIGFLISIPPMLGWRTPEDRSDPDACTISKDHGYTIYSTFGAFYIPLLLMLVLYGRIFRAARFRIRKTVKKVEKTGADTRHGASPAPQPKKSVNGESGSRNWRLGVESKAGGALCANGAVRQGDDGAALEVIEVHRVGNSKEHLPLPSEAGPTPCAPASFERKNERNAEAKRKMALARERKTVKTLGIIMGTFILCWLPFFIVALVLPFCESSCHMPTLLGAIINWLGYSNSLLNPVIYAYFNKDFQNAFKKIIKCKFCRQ
5HT1a ag – human 5-HT1a receptor agonists, primary screen, cell-based, CHO, Ga15 NFAT-bla reporter. CHO 5-HT1a Ga15 NFAT-bla reporter, FRET ratio; 0% basal, 100% maximal reference agonist. activation, % at 10 µM. 0.56% of 65,000 active. AID 567, 2006;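 active = activation above the screen-wide mean activation plus 3 SD, cut at about 19% in these data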;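 note: 0% = DMSO wells and 100% = 5-CT at EC100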
5HT1E antag – 5-HT1E receptor antagonists, primary screen, cell-based, HTS | 5-hydroxytryptamine receptor 1E (Homo sapiens), P28566 | CHO 5-HT1E Ga15 NFAT-bla reporter, FRET, antagonist | inhibition, % at 6 µM | 0.99% of 65,000 active;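 active = inhibition above a set limit, the mean inhibition across every tested compound plus 3 SD, cut at about 29% in these data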;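 note: signal is the 460 over 535 nm emission ratio of beta-lactamase substrate; 0% = agonist plus DMSO wells and 100% = wells without agonist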
* = called active by the depositor; . = no result shown. An excerpt weighted towards active compounds, which were near 3% of everything screened.

SMILES	S1P1 ag-PAM	HTR1E agonist	S1P3 agonist	5-HT1A blocker	5HT1a ag	5HT1E antag
Cc1cc(C)n(Cc2ccc(C(=O)NCCC3=CCCCC3)o2)n1	3	-1	-1	.	65*	5
C/C(Cl)=C/Cn1c(SC(C)C)nc2c1c(=O)[nH]c(=O)n2C	1	0	1	-6	3	23
c1ccc2[nH]c(CSc3nnc(-c4ccncc4)o3)nc2c1	-4	-1	0	4	-1	9
COc1ccc(COC(=O)C2=C(C)NC(=O)NC2c2ccc(O)c(OC)c2)cc1 (stereo not given)	15	0	0	0	-3	-1
O=C(NCc1ccco1)c1ccccc1Nc1ccc(F)cc1	.	-2	.	40	-3	29*
CCOC(=O)c1[nH]c2cc3c(cc2c1NC(=O)CN1CCc2ccccc2C1)OCO3	17	1	-2	.	2	-26
O=C(NCC(=O)N(CC1CCCO1)C(C(=O)NC1CCCC1)c1ccc(F)cc1)c1ccco1 (stereo not given)	-8	-1	-1	-1	1	11
COc1ccc(-n2c(SCC(=O)N3CCN(c4ccccc4)CC3)nc3c(c2=O)SCC3)cc1	10	1	-1	-15	2	-14
CNC(=O)CCC(=O)Nc1ccc(C(=O)OC)cc1	.	0	0	1	0	-6
Cc1nnc(SCC(=O)N2CCOCC2)s1	-10	-2	0	1	-1	4
S=c1[nH]nc(COc2ccc3c(c2)OCO3)n1-c1ccccc1	-6	28*	0	8	-3	-3
CCCc1ccc(Oc2cn[nH]c2-c2ccc(O)cc2O)cc1	74*	-1	-1	25	-3	12
Cc1oc(-c2ccccc2)nc1Cn1cccc1C1=NC(c2ccccc2)CO1 (stereo not given)	104*	0	-1	32	0	4
O=C(NCc1cccnc1)c1cccc2c1C(=O)N(C1CCCCC1)C2	-8	0	0	5	1	12
CC(C)(C)NC(=O)C(c1ccco1)N(Cc1ccc(F)cc1)C(=O)c1snc(C(N)=O)c1N (stereo not given)	8	0	0	-5	1	-8
Cn1c(=O)oc2cc(S(=O)(=O)NCCN3CCN(c4ccccc4F)CC3)ccc21	-9	0	0	57*	-2	5
CC1=CC(C)(C)N(C(=O)c2ccc(F)cc2)c2cc3c(cc21)OCO3	13	-1	0	43*	-5	-4
O=S(=O)(c1cccs1)N1CCN(CC(O)COc2cc(Cl)ccc2Cl)CC1 (stereo not given)	66*	0	-1	-4	-1	8
Cc1ccc(C)c(-n2nnnc2Sc2nnnn2-c2ccccc2)c1	56	-1	-1	46*	-1	25
COc1ccc(-c2cc(CCCC(=O)NCCc3ccc(OC)cc3OC)no2)cc1	18	12*	0	14	-1	6
CC1CCN(S(=O)(=O)c2ccc(Br)s2)CC1	.	-1	-2	8	-4	21
Cc1cccc(NC(=O)Nc2ccc(C#N)cc2)n1	68	0	-2	83*	-1	32*
COc1ccc(OC)c(NC(=O)CCN2CCN(c3ccccc3)CC2)c1	-16	0	-1	5	0	2
CCOC(=O)CSc1nc2c(sc(=S)n2Cc2ccco2)c(=O)n1-c1ccc(F)cc1	.	0	.	50*	0	11
C1CCC(c2nn3c(-c4n[nH]c5c4CCC5)nnc3s2)CC1	-54	0	0	-11	-3	16
SMILES	S1P1 ag-PAM	HTR1E agonist	S1P3 agonist	5-HT1A blocker	5HT1a ag	5HT1E antag
COC(=O)c1ccc(C)c(NS(=O)(=O)c2ccc3c(c2)OCCO3)c1	5	-1	-1	33	-1	60*
C[N+]1=C2CCCCCN2C(O)(c2ccccc2)C1 (stereo not given)	1	51*	0	-2	20*	-3
COc1ccccc1N1CCN(C(c2cccs2)C(C)NC(=O)c2cccs2)CC1 (stereo not given)	.	-1	.	33	-2	8
CN1C(=O)CC(N2CCN(CCN=CC3=C(O)CC(C)(C)CC3=O)CC2)C1=O (stereo not given)	-12	0	-1	55*	-1	-4
CCOc1ccc(-c2nc(-c3ccccc3C)no2)cc1	110*	0	-1	-2	0	-8
COc1ccc(C2C=C(c3cccs3)Nc3nc(CCCO)nn32)cc1 (stereo not given)	27	-1	0	28	-5	37*
Cc1ccccc1-n1c(C)nnc1SCC(=O)NCC1CCCO1 (stereo not given)	-11	0	0	3	-1	-11
COc1ccc(Cl)cc1NC(=O)CSc1nnc(-c2ccncc2)n1CC1CCCO1 (stereo not given)	-11	0	0	3	1	-2
COC(=O)c1ccc(Cn2cnc3c(cnn3-c3ccc(C)c(C)c3)c2=O)o1	6	-1	-1	-4	-1	10
O=C(O)C1CCCN1S(=O)(=O)c1ccc(Cl)c(Cl)c1 (stereo not given)	.	44*	-1	10	-1	-1
COCCOC(=O)C1=C(C)Nc2nc(C)nn2C1c1ccc(F)cc1 (stereo not given)	5	1	-1	-3	31*	-1
CCOC(=O)c1cc2c(ccn2C)n1Cc1ccccc1C	-8	0	-1	44*	-2	29
CC(C)c1cc(C(=O)N2CCN(C(c3ccccc3)c3ccccc3)CC2)no1	76*	0	0	-10	2	3
CCCn1c(SCc2nc(-c3cccs3)no2)nnc1-c1ccncc1	.	0	0	-3	-4	0
Clc1ccccc1OCc1nc(-c2ccncc2)no1	.	1	-1	-10	-1	-3
COc1cccc(NS(=O)(=O)c2cc(C)sc2C)c1	10	0	-1	9	-1	4
Cc1ccc(C(=O)N2CCN(c3cccc(Cl)c3)CC2)cc1C	24	1	-2	8	2	5
CC(=O)n1cc(C2C(=O)CCCC2=O)c2ccccc21	-9	0	0	14	-7	-3
Cc1ccc(S(=O)(=O)N2CCC(C(=O)N[C@@H](Cc3ccccc3)C(=O)O)CC2)cc1	-14	2	-2	2	-1	-5
OC(CN1CCN(c2cccc(C(F)(F)F)c2)CC1)c1c[nH]c2ccccc12 (stereo not given)	11	1	-1	11	55*	-4
CCNS(=O)(=O)c1ccc(NC(=O)c2cc(C(F)(F)F)nn2C)cc1	-1	0	0	-2	-2	-1
O=C(CCN1CCN(c2ccccc2)CC1)Nc1ccc2c(c1)OCO2	.	-1	-1	83*	9	-3
Cc1ccc(S(=O)(=O)N2CCCN(S(=O)(=O)c3ccc(C)cc3)CC2)cc1	.	19*	0	4	1	1

From PubChem
